Among the data in ChEMBL document CHEMBL1132697, “Dual inhibition of phosphodiesterase 4 and matrix metalloproteinases by an (arylsulfonyl)hydroxamic acid template” (J Med Chem, 1999) are Ki values, retold here.

The target in one experiment is Stromelysin-1 (Homo sapiens, UniProt P08254). The experiment is described as follows: Inhibition of matrix metalloprotease-3 (MMP-3), stromelysin-1. The essentials:
(§1)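 Recombinant human enzymes (MMP-1, MMP-2, MMP-3) were used as the source for the inhibition measurements.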

A further experiment deals with T1, Interstitial collagenase (Homo sapiens, UniProt P03956).
T1 sequence (P03956 whole entry): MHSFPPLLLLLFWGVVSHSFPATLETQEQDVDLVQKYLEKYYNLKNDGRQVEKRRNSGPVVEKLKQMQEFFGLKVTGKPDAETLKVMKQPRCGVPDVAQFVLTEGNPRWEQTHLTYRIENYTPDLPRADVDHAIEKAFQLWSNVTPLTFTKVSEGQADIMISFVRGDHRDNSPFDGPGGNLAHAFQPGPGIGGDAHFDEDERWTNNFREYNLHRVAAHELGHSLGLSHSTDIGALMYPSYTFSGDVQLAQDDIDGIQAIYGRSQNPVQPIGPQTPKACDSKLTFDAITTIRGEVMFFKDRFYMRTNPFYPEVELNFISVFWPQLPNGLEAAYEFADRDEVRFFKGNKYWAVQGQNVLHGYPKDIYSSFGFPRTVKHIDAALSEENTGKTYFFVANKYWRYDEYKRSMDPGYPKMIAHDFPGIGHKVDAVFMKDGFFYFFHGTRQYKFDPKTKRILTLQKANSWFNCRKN
Kind of experiment: Inhibition of matrix metalloprotease-1 (MMP-1), fibroblast collagenase. The procedure, abridged: as §1

In experiment [1] the target is 72 kDa type IV collagenase (Homo sapiens, UniProt P08253). The experiment is described as follows: Inhibition of matrix metalloprotease-2 (MMP-2), gelatinase-A. The essentials:
as §1

Stromelysin-1, sequence (P08254 whole entry): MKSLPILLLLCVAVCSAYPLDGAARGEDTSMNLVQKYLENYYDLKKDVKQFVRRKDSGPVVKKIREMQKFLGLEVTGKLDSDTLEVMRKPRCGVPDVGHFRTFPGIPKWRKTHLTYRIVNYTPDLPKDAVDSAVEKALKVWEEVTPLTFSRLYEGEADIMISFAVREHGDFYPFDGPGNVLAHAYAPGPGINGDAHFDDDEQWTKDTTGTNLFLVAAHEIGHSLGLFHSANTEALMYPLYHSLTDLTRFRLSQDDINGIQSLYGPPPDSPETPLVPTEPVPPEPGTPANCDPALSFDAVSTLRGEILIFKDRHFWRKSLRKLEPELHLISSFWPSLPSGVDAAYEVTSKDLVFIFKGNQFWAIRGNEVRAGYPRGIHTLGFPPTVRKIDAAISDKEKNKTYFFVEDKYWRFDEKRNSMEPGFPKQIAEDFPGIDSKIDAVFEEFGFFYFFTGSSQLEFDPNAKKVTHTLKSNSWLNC
72 kDa type IV collagenase, sequence (P08253 whole entry): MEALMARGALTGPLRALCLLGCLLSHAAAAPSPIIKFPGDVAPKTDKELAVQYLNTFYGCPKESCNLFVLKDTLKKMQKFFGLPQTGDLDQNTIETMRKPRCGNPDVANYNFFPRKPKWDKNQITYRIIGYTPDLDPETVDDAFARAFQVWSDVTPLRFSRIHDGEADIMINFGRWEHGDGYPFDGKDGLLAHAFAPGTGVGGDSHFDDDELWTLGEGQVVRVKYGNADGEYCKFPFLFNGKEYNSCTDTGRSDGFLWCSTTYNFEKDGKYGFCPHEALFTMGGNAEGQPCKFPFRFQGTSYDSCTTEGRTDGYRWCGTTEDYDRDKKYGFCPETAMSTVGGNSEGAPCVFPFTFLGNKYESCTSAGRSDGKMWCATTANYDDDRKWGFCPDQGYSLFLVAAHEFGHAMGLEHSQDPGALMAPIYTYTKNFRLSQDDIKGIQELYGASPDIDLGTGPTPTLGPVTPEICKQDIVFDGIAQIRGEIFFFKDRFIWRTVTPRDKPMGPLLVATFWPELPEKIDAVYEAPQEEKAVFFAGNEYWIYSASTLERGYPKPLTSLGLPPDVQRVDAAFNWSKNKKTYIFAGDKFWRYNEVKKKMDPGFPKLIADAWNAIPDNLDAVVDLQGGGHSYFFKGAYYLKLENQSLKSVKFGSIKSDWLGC

`COc1ccc(S(=O)(=O)C(CCc2ccccc2)CC(=O)NO)cc1` (centres undefined): the figures for the Ki (at Stromelysin-1; at Interstitial collagenase; in experiment [1]) were 200 nM, 4000 nM and 30 nM, respectively.

As for `COc1ccc(S(=O)(=O)C(CCCc2ccccc2)CC(=O)NO)cc1` (centres undefined), the Ki on Stromelysin-1 worked out at 600 nM; at Interstitial collagenase, 2000 nM; in experiment [1], 50 nM.

As to `COc1ccc(S(=O)(=O)[C@H](CCCCc2ccccc2)[C@@H](C)C(=O)NO)cc1`, the Ki at Stromelysin-1 was 500 nM; at Interstitial collagenase it was 2000 nM; in experiment [1] it was 10 nM.

For `COc1ccc(S(=O)(=O)C(CC(=O)NO)Cc2ccccc2)cc1` (centres undefined), the Ki at Stromelysin-1 was found to be 300 nM; on Interstitial collagenase, 1000 nM; in experiment [1], 20 nM.

Turning to `COc1ccc(S(=O)(=O)C(CCCCc2ccccc2)CC(=O)NO)cc1` (centres undefined), the Ki on Stromelysin-1 came to 700 nM; on Interstitial collagenase, 5000 nM; in experiment [1] it was 20 nM.

As to `COc1ccc(S(=O)(=O)C(C)(CCCCc2ccccc2)CC(=O)NO)cc1` (centres undefined), the values for the Ki (at Stromelysin-1; on Interstitial collagenase; in experiment [1]) were 1000 nM, 2000 nM and 50 nM, respectively.

With `COc1ccc(S(=O)(=O)C(CCCCc2ccccc2)C(C)C(=O)NO)cc1` (centres undefined), the results for the Ki (at Stromelysin-1; at Interstitial collagenase; in experiment [1]) were 600 nM, 2000 nM and 60 nM, respectively.

With `COc1ccc(S(=O)(=O)C(CCCCc2ccccc2)CC(=O)NO)cc1OC` (centres undefined), the Ki (on Stromelysin-1; at Interstitial collagenase; in experiment [1]) was more than 10000 nM throughout.
